Measurements from ChEMBL document CHEMBL4190330, “Discovery of Potent and Selective A2A Antagonists with Efficacy in Animal Models of Parkinson's Disease and Depression” (ACS Med Chem Lett, 2017).

What was measured:
[1] = Metabolic stability in human liver microsomes; type: ADME, microsome
Adenosine receptor A2a [2] = target: T1, Adenosine receptor A2a (Homo sapiens, UniProt P29274); assay: Displacement of [3H]ZM241385 from human A2A receptor expressed in HEK293 cell membranes after 90 mins radioligand binding assay
Method in brief: (§1)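 Membranes from HEK-293 cells overexpressing the relevant human adenosine receptor subtype; all points in triplicate; Ki derived from 8-concentration IC50 curves.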

[3] = target: T2, Adenosine receptor A1 (Homo sapiens) (UniProt P30542); assay: Displacement of [3H]-DPCPX from human A1 receptor expressed in HEK293 cell membranes at 1 uM after 90 mins radioligand binding assay relative to control
T2 sequence (whole entry): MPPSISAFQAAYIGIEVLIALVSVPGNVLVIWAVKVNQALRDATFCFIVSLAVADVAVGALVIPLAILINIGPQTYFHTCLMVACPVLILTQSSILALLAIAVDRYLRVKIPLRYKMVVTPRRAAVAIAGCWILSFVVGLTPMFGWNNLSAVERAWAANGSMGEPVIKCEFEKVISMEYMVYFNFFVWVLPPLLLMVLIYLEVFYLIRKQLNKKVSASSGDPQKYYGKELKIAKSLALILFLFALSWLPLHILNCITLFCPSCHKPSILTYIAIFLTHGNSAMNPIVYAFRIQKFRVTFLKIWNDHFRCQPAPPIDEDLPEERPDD

Adenosine receptor A2a [4] = target: T1, Adenosine receptor A2a; assay: Antagonist activity at human A2A receptor expressed in HEK293 cell membranes assessed as reduction in CGS-21680-induced cAMP level pretreated for 15 mins followed by CGS-21680 addition measured after 30 mins by HTRF assay; type: functional, cell-based
Method in brief: (§2)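 HTRF-based cAMP functional assay; each compound tested at 12 concentrations, every point in triplicate; Ki given as mean of two independent experiments (n=2).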

[5] = Metabolic stability in rat liver microsomes; type: ADME, microsome
Adenosine receptor A2a [6] = target: Adenosine receptor A2a (Rattus norvegicus, UniProt P30543); assay: Antagonist activity at rat A2A receptor assessed as reduction in CGS-21680-induced cAMP level pretreated for 15 mins followed by CGS-21680 addition measured after 30 mins by HTRF assay; type: functional; method in brief: as §2
[7] = Solubility of the compound at pH 7.4; type: physicochemical; conditions: buffer
Homo sapiens [8] = species on record: Homo sapiens; assay: Selectivity ratio of Ki for displacement of [3H]-HEMADO from human A3 receptor expressed in HEK293 cell membranes to Ki for displacement of [3H]ZM241385 from human A2A receptor expressed in HEK293 cell membranes
Method in brief: (§3)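 Radioligand binding used membranes from HEK-293 cells overexpressing each human adenosine receptor isoform. Points were run in triplicate, and 8-concentration IC50 curves were plotted to give Ki. The selectivity value is the Ki at the off-target isoform divided by the Ki at hA2A.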

Homo sapiens [9] = species on record: Homo sapiens; assay: Selectivity ratio of Ki for displacement of [3H]-DPCPX from human A1 receptor expressed in HEK293 cell membranes to Ki for displacement of [3H]ZM241385 from human A2A receptor expressed in HEK293 cell membranes; method in brief: as §3
Adenosine receptor A1 = target: T3, Adenosine receptor A1 (Homo sapiens, UniProt P30542); assay: Displacement of [3H]-DPCPX from human A1 receptor expressed in HEK293 cell membranes after 90 mins radioligand binding assay; method in brief: as §1
T3 sequence (P30542 whole entry): T2 sequence (whole entry)

Homo sapiens [10] = species on record: Homo sapiens; assay: Selectivity ratio of Ki for displacement of [3H]-MRS-1754 from human A2B receptor expressed in HEK293 cell membranes to Ki for displacement of [3H]ZM241385 from human A2A receptor expressed in HEK293 cell membranes; method in brief: as §3

T1 sequence (P29274 whole entry): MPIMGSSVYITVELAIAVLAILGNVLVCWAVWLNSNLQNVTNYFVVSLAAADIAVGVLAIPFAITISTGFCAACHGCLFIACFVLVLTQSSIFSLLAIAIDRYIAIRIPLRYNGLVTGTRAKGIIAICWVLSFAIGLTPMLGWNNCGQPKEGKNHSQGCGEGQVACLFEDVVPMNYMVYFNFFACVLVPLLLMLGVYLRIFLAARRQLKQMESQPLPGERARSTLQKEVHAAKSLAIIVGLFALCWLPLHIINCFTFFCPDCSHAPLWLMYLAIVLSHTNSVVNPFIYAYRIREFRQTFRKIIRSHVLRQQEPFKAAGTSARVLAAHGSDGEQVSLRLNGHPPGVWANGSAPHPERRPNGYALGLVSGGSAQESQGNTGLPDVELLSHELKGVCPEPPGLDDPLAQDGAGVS
Chain of Adenosine receptor A2a (Rattus norvegicus, UniProt P30543) (P30543 whole entry): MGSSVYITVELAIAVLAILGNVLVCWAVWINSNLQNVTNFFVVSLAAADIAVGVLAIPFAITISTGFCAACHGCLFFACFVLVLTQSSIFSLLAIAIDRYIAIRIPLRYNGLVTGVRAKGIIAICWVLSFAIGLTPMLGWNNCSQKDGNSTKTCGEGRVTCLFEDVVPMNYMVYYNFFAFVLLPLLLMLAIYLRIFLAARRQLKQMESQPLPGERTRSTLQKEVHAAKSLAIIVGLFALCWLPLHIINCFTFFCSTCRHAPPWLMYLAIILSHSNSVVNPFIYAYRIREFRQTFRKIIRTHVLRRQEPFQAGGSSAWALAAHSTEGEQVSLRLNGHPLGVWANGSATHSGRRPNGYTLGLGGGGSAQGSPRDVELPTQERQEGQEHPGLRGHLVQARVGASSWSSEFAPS

| SMILES | Stability [1] | Ki (Adenosine receptor A2a [2]) | inhibition [3] | Ki (Adenosine receptor A2a [4]) | Stability [5] | Ki (Adenosine receptor A2a [6]) | solubility [7] | Ki (Adenosine receptor A1) | Ratio Ki (Homo sapiens [8]) | Ratio Ki (Homo sapiens [9]) | Ratio Ki (Homo sapiens [10]) |
| --- | --- | --- | --- | --- | --- | --- | --- | --- | --- | --- | --- |
| Cn1c(=O)n(CCN2CCN(c3ccc(C#N)c(F)c3)CC2)c2nc(N)n3nc(-c4ccco4)nc3c21 | Stable | 0.5 nM | 50% | 0.4 nM | Stable |  |  |  |  |  |  |
| Cn1c(=O)n(CCN2CCN(c3ccc(C(F)(F)F)cc3)CC2)c2nc(N)n3nc(-c4ccco4)nc3c21 | Stable | 3.1 nM | 57% |  | Stable |  |  |  |  |  |  |
| COCCOc1c(F)cc(N2CCN(CCn3c(=O)n(C)c4c3nc(N)n3nc(-c5ccco5)nc43)CC2)cc1F | Stable | 0.6 nM | 65% |  | Stable |  |  |  |  |  |  |
| Cn1c(=O)n(CCN2CCN(c3ccc(C#N)cc3)CC2)c2nc(N)n3nc(-c4ccco4)nc3c21 | Stable | 0.6 nM |  | 0.3 nM | Stable | 1.15 nM | < 2 µM | 5000 nM | > 8000 | > 8000 | > 8000 |
| Cc1nc2cc(N3CCN(CCn4c(=O)n(C)c5c4nc(N)n4nc(-c6ccco6)nc54)CC3)c(F)cc2o1 | Stable | 0.4 nM | 48% | 0.15 nM | Stable | 0.05 nM |  |  |  |  |  |
| COc1ccc(N2CCN(CCn3c(=O)n(C)c4c3nc(N)n3nc(-c5ccco5)nc43)CC2)cn1 | Stable | 4.5 nM | 61% |  | Stable |  |  |  |  |  |  |
| COCCOc1cc(F)c(N2CCN(CCn3c(=O)n(C)c4c3nc(N)n3nc(-c5ccco5)nc43)CC2)cc1F | Stable | 0.9 nM | 58% | 1.2 nM | Stable |  |  |  |  |  |  |
| Cn1c(=O)n(CCN2CCN(c3ccc(F)cc3F)CC2)c2nc(N)n3nc(-c4ccco4)nc3c21 | Stable | 1 nM | 32% | 0.07 nM | Stable |  |  |  |  |  |  |
| Cn1c(=O)n(CCN2CCN(c3nc(C(F)(F)F)cs3)CC2)c2nc(N)n3nc(-c4ccco4)nc3c21 | Stable | 1.2 nM | 58% | 0.9 nM | Stable |  |  |  |  |  |  |
| Cn1c(=O)n(CCN2CCN(c3ccc(OC4CCOC4)cc3)CC2)c2nc(N)n3nc(-c4ccco4)nc3c21 (stereo not given) | Stable | 0.2 nM | 49% | 0.22 nM | Stable |  |  |  |  |  |  |
| COc1ccc(N2CCN(CCn3c(=O)n(C)c4c3nc(N)n3nc(-c5ccco5)nc43)CC2)c(F)c1 | Stable | 0.4 nM | 45% | 0.06 nM | Stable | 0.06 nM |  |  |  |  |  |
| Cc1ccc(N2CCN(CCn3c(=O)n(C)c4c3nc(N)n3nc(-c5ccco5)nc43)CC2)nc1 | Stable | 1.7 nM | 61% | 0.4 nM | Stable | 0.65 nM |  |  |  |  |  |
| Cn1c(=O)n(CCN2CCN(c3ccc(OC4CCOCC4)cc3)CC2)c2nc(N)n3nc(-c4ccco4)nc3c21 | Stable | 0.3 nM | 56% | 0.26 nM | Stable |  |  |  |  |  |  |

More lines, main results first:

| Stability [1] | Ki (Adenosine receptor A2a [2]) | inhibition [3] | Ki (Adenosine receptor A2a [4]) | Stability [5] | Ki (Adenosine receptor A2a [6]) | solubility [7] | Ki (Adenosine receptor A1) | SMILES | Ratio Ki (Homo sapiens [8]) | Ratio Ki (Homo sapiens [9]) | Ratio Ki (Homo sapiens [10]) |
| --- | --- | --- | --- | --- | --- | --- | --- | --- | --- | --- | --- |
| Stable | 1.4 nM | 45% | 1.1 nM | Stable | 0.74 nM |  |  | Cc1ccc(N2CCN(CCn3c(=O)n(C)c4c3nc(N)n3nc(-c5ccco5)nc43)CC2)cc1 |  |  |  |
| Stable | 6.4 nM | 19% | 1.2 nM | Stable | 11.1 nM |  |  | COCCOc1ccc(N2CCN(CCn3c(=O)n(C)c4c3nc(N)n3nc(-c5nccs5)nc43)CC2)cc1 |  |  |  |
| Stable | 1 nM | 58% | 0.21 nM | Stable | 0.58 nM |  |  | COc1ccc(N2CCN(CCn3c(=O)n(C)c4c3nc(N)n3nc(-c5ccco5)nc43)CC2)cc1 |  |  |  |
| Stable | 0.5 nM | 36% | 2.1 nM | Stable | 0.72 nM |  |  | COCC(C)(C)Oc1ccc(N2CCN(CCn3c(=O)n(C)c4c3nc(N)n3nc(-c5ccco5)nc43)CC2)cc1 |  |  |  |
| Stable | 1.9 nM | 34% | 0.27 nM | Stable | 1.07 nM |  |  | Cn1c(=O)n(CCN2CCN(c3ccc(OC(F)F)cc3)CC2)c2nc(N)n3nc(-c4ccco4)nc3c21 |  |  |  |
| Stable | 0.5 nM | 63% | 0.5 nM | Stable | 3.9 nM |  |  | COCCOc1cccc(N2CCN(CCn3c(=O)n(C)c4c3nc(N)n3nc(-c5ccco5)nc43)CC2)c1 |  |  |  |
| Stable | 0.3 nM | 50% | 0.25 nM | Stable |  |  |  | Cn1c(=O)n(CCN2CCN(c3ccc(OC4CC4)cc3)CC2)c2nc(N)n3nc(-c4ccco4)nc3c21 |  |  |  |
| Stable | 0.4 nM | 56% | 1.5 nM | Stable | 0.42 nM |  |  | COCC(C)Oc1ccc(N2CCN(CCn3c(=O)n(C)c4c3nc(N)n3nc(-c5ccco5)nc43)CC2)cc1 (stereo not given) |  |  |  |
| Stable | 0.7 nM | 68% |  | Stable |  |  |  | COCCOc1ccc(N2CCN(CCn3c(=O)n(C)c4c3nc(N)n3nc(-c5ccco5)nc43)CC2)cc1F |  |  |  |
| Stable | 2 nM |  | 0.42 nM | Stable | 0.28 nM | < 6 µM | 1700 nM | COCCOc1ccc(N2CCN(CCn3c(=O)n(C)c4c3nc(N)n3nc(-c5ccco5)nc43)CC2)cc1 | > 2000 | 850 | > 3000 |
| Stable | 2 nM | 66% |  | Stable |  |  |  | Cn1c(=O)n(CCN2CCN(c3ccc(OCCOC4CC4)cc3)CC2)c2nc(N)n3nc(-c4ccco4)nc3c21 |  |  |  |
